Assay results published in ChEMBL document CHEMBL3877276, “Design, synthesis, and biological evaluation of cyclic-indole derivatives as anti-tumor agents via the inhibition of tubulin polymerization” (Eur J Med Chem, 2017).
Blank lines part the entries; values can stand above or below the compound they belong to. Activity calls are given as the source filed them. No cut-off for these calls is given here.

Key:
[1] = Antiproliferative activity against human PC3 cells measured after 48 hrs by MTT assay; type: functional, cell-based; settings: PC-3, 48 h
[2] = Antiproliferative activity against human MCF7 cells measured after 48 hrs by MTT assay; type: functional, cell-based; settings: MCF7, 48 h
[3] = Antiproliferative activity against human Bel7402 cells measured after 48 hrs by MTT assay; type: functional, cell-based; settings: Bel-7402, 48 h
[4] = Antiproliferative activity against human LoVo cells measured after 48 hrs by MTT assay; type: functional, cell-based
[5] = Antiproliferative activity against human A549 cells measured after 48 hrs by MTT assay; type: functional, cell-based; settings: A549, 48 h
[6] = Antiproliferative activity against human A2780 cells measured after 48 hrs by MTT assay; type: functional, cell-based; settings: A2780, 48 h
[7] = Antiproliferative activity against human HeLa cells measured after 48 hrs by MTT assay; type: functional, cell-based
[8] = Inhibition of porcine brain tubulin polymerization measured every 60 secs for 90 mins by fluorescence assay; set-up: species or system Sus scrofa
Method in brief: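 Porcine brain tubulin in a fluorescence kit. Reaction mix: 80.0 mM PIPES sesquisodium (pH 6.9), 2.0 mM MgCl2, 0.5 mM EGTA, 1 mM GTP, 10.2% glycerol. Compound added and mix pre-warmed 1 min at 37 °C, then tubulin added to start. Fluorescence (ex 340, em 410 nm) read every 60 s for 90 min. IC50 from area under curve, three independent experiments.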

[9] = system: A549; experiment: Induction of apoptosis in human A549 cells assessed as late and early apoptotic cells at 50 nM measured after 48 hrs by Annexin-V-FITC/propidium iodide staining based flow cytometry (reference value: 0.63 %); type: functional
Method in brief: (§1)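 A549 seeded at 3×10^5 cells/well and treated at 10, 20 or 50 nM for 24 or 48 h, then harvested. Annexin V-FITC in HEPES 10 mM/NaCl 140 mM/CaCl2 2.5 mM (pH 7.4) 15 min at room temperature, then PI 10 min. About 10,000 events by flow cytometry, quadrants scored as early or late apoptotic. Three repeats.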

[10] = Antiproliferative activity against HLF measured after 48 hrs by MTT assay; settings: Homo sapiens
Method in brief: (§2)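 Cells in log phase plated at 5×10^3 cells/well, grown 24 h at 37 °C, 5% CO2, then exposed to a range of compound concentrations for 48 h. MTT (5 mg/mL stock) added, formazan dissolved in DMSO, absorbance read at 570 nm. IC50 from nonlinear regression, at least three independent experiments. Quiescent HUVECs kept in endothelial medium with 0.5% fetal calf serum, no growth factor.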

[11] = Selectivity ratio of IC50 for human BJ cells to IC50 for human A549 cells; type: ADME, cell-based; settings: BJ cells versus A549 cells, read-out: Ratio IC50
Method in brief: (§3)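 Ratio = IC50 in the normal line (HUVEC quiescent in 0.5% fetal calf serum without growth factor, MCF-10A, BJ or HLF) divided by IC50 in A549.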

[12] = system: A549; experiment: Cytotoxicity against human A549 cells assessed as change in cell morphology at 20 to 200 nM measured after 48 hrs by phase contrast microscopy; type: functional, cell-based
Method in brief: (§4)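 A549 cells and quiescent HUVECs (0.5% fetal calf serum, no growth factor) treated at 20 and 200 nM for 48 h. Morphology (rounding, shrinkage, blebbing, detachment) inspected by microscopy.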

[13] = system: A549; experiment: Induction of apoptosis in human A549 cells assessed as late and early apoptotic cells at 20 nM measured after 24 hrs by Annexin-V-FITC/propidium iodide staining based flow cytometry (reference value: 0.63 %); type: functional; method in brief: as §1
[14] = Selectivity ratio of IC50 for HUVEC in presence of fetal calf serum and absence of growth factor to IC50 for human A549 cells; type: cell-based; settings: HUVEC versus A549 cells, read-out: Ratio IC50; method in brief: as §3
[15] = Cell cycle arrest in human A549 cells assessed as accumulation at G2/M phase at 25 nM measured after 24 hrs by propidium iodide staining based flow cytometry relative to control; type: functional
Method in brief: (§5)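 A549 seeded at 3×10^5 cells/well and treated 24 or 48 h. Trypsinized, fixed in 70% ethanol at 4 °C overnight, RNase A 37 °C 30 min, then PI 4 °C 30 min. DNA content of 10,000 events read by flow cytometry at 488 nm. Three repeats.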

[16] = system: A549; experiment: Induction of apoptosis in human A549 cells assessed as late and early apoptotic cells at 10 nM measured after 24 hrs by Annexin-V-FITC/propidium iodide staining based flow cytometry (reference value: 0.63 %); type: functional; method in brief: as §1
[17] = Selectivity ratio of IC50 for HLF to IC50 for human A549 cells; type: ADME, cell-based; settings: HLF versus A549 cells, read-out: Ratio IC50; method in brief: as §3
[18] = Cell cycle arrest in human A549 cells assessed as accumulation at G2/M phase at 10 nM measured after 24 hrs by propidium iodide staining based flow cytometry relative to control; type: functional; method in brief: as §5
[19] = Antiproliferative activity against human BJ cells measured after 48 hrs by MTT assay; type: cell-based; method in brief: as §2
[20] = Cytotoxicity against HUVEC assessed as change in cell morphology at 200 nM in presence of fetal calf serum and absence of growth factor measured after 48 hrs by phase contrast microscopy; type: toxicity, cell-based; settings: human, 0.2 µM; method in brief: as §4
[21] = system: A549; experiment: Induction of apoptosis in human A549 cells assessed as late and early apoptotic cells at 50 nM measured after 24 hrs by Annexin-V-FITC/propidium iodide staining based flow cytometry (reference value: 0.63 %); type: functional; method in brief: as §1
[22] = Selectivity ratio of IC50 for human MCF10A cells to IC50 for human A549 cells; type: ADME, cell-based; settings: MCF10A cells versus A549 cells, read-out: Ratio IC50; method in brief: as §3
[23] = system: A549; experiment: Induction of apoptosis in human A549 cells by Annexin-V-FITC/propidium iodide staining based flow cytometry; type: functional, cell-based; method in brief: as §1
[24] = system: A549; experiment: Disruption of cellular microtubule network in human A549 cells assessed as blockade of cell mitosis measured after 12 hrs by Hochest 33342 staining based laser confocal microscopy
[25] = Antiproliferative activity against HUVEC in presence of fetal calf serum and absence of growth factor measured after 48 hrs by MTT assay; type: cell-based; settings: Homo sapiens; method in brief: as §2
[26] = system: A549; experiment: Induction of apoptosis in human A549 cells assessed as late and early apoptotic cells at 20 nM measured after 48 hrs by Annexin-V-FITC/propidium iodide staining based flow cytometry (reference value: 0.63 %); type: functional; method in brief: as §1
[27] = Cytotoxicity against HUVEC assessed as change in cell morphology at 20 nM in presence of fetal calf serum and absence of growth factor measured after 48 hrs by phase contrast microscopy; type: toxicity, cell-based; settings: human, 0.02 µM; method in brief: as §4
[28] = Cell cycle arrest in human A549 cells assessed as reduction in G1 phase at 10 to 50 nM measured after 24 to 48 hrs by propidium iodide staining based flow cytometry; type: functional; method in brief: as §5
[29] = system: A549; experiment: Induction of apoptosis in human A549 cells assessed as late and early apoptotic cells at 10 nM measured after 48 hrs by Annexin-V-FITC/propidium iodide staining based flow cytometry (reference value: 0.63 %); type: functional; method in brief: as §1
[30] = Cell cycle arrest in human A549 cells assessed as accumulation at G2/M phase at 50 nM measured after 24 hrs by propidium iodide staining based flow cytometry relative to control; type: functional; method in brief: as §5
[31] = system: A549; experiment: Disruption of cellular microtubule network in human A549 cells measured after 12 hrs by Hochest 33342 staining based laser confocal microscopy; type: cell-based
[32] = Antiproliferative activity against human MCF10A cells measured after 48 hrs by MTT assay; type: cell-based; settings: MCF-10A; method in brief: as §2

SMILES: COc1cc(C2=CCc3c2ccc2c3ccn2C)cc(OC)c1OC
IC50 [1]: 412 nM
IC50 [2]: 449 nM
IC50 [3]: 561 nM
IC50 [4]: 297 nM
IC50 [5]: 149 nM
IC50 [6]: 186 nM
IC50 [7]: 326 nM

SMILES: COc1ccc(/C=C\c2cc(OC)c(OC)c(OC)c2)cc1O [COMBRETASTATIN A4]
IC50 [1]: 26 nM
IC50 [2]: 29 nM
IC50 [3]: 13 nM
IC50 [4]: 17 nM
IC50 [8]: 1120 nM
IC50 [5]: 10 nM
IC50 [7]: 12 nM

SMILES: CCn1ccc2c3c(ccc21)C(c1cc(OC)c(OC)c(OC)c1)=CCCC3
IC50 [1]: 85 nM
IC50 [2]: 79 nM
IC50 [3]: 66 nM
IC50 [4]: 39 nM
IC50 [5]: 56 nM
IC50 [6]: 32 nM
IC50 [7]: 61 nM

SMILES: COc1cc(C2=CCCCc3c2ccc2[nH]cc(C=O)c32)cc(OC)c1OC
IC50 [1]: 950 nM
IC50 [2]: 2060 nM
IC50 [3]: 1260 nM
IC50 [4]: 1130 nM
IC50 [5]: 470 nM
IC50 [6]: 1020 nM
IC50 [7]: 860 nM

IC50 [8]: 150 nM
SMILES: COc1cc(C2CCCCc3c2ccc2c3ccn2C)cc(OC)c1OC (stereo not given)
Activity [9]: 60.2%
IC50 [10]: 1670 nM
selectivity ratio [11]: 55
Activity [12]: Active
IC50 [1]: 47 nM
IC50 [2]: 51 nM
Activity [13]: 39.6%
IC50 [3]: 39 nM
IC50 [4]: 49 nM
selectivity ratio [14]: 9.68
Activity [15]: 55.1%
Activity [16]: 22.8%
selectivity ratio [17]: 76.1
Activity [18]: 41%
IC50 [19]: 1210 nM
Activity [20]: Toxic
Activity [21]: 59.8%
selectivity ratio [22]: 30.5
IC50 [5]: 22 nM
Activity [23]: Dose-dependent effect
IC50 [6]: 37 nM
Activity [24]: Active
IC50 [25]: 213 nM
Activity [26]: 58.4%
Activity [27]: Non-Toxic
Activity [28]: Active
Activity [29]: 41.4%
IC50 [7]: 56 nM
Activity [30]: 72.1%
Activity [31]: Active
IC50 [32]: 672 nM

IC50 [8]: 410 nM
SMILES: COc1cc(C2=CCCCc3c2ccc2c3c(CO)cn2C)cc(OC)c1OC
IC50 [1]: 49 nM
IC50 [2]: 63 nM
IC50 [3]: 46 nM
IC50 [4]: 32 nM
IC50 [5]: 43 nM
IC50 [6]: 31 nM
IC50 [7]: 33 nM

IC50 [8]: 470 nM
SMILES: COc1cc(C2=CCCCc3c2ccc2c3c(C=O)cn2C)cc(OC)c1OC
IC50 [1]: 31 nM
IC50 [2]: 59 nM
IC50 [3]: 49 nM
IC50 [4]: 52 nM
IC50 [5]: 29 nM
IC50 [6]: 33 nM
IC50 [7]: 41 nM

SMILES: COc1cc(C2=CCCCc3c2ccc2[nH]ccc32)cc(OC)c1OC
IC50 [1]: 980 nM
IC50 [2]: 1560 nM
IC50 [3]: 620 nM
IC50 [4]: 520 nM
IC50 [5]: 451 nM
IC50 [6]: 1010 nM
IC50 [7]: 790 nM

SMILES: CCCn1ccc2c3c(ccc21)C(c1cc(OC)c(OC)c(OC)c1)=CCCC3
IC50 [1]: 690 nM
IC50 [2]: 780 nM
IC50 [3]: 480 nM
IC50 [4]: 690 nM
IC50 [5]: 520 nM
IC50 [6]: 240 nM
IC50 [7]: 600 nM

IC50 [8]: 580 nM
SMILES: COc1cc(C2=CCCCc3c2ccc2c3ccn2C)cc(OC)c1OC
IC50 [1]: 93 nM
IC50 [2]: 69 nM
IC50 [3]: 78 nM
IC50 [4]: 47 nM
IC50 [5]: 49 nM
IC50 [6]: 44 nM
IC50 [7]: 56 nM

IC50 [8]: 1040 nM
SMILES: COc1cc(C2=CCCCc3c2ccc2c3CCN2C)cc(OC)c1OC
IC50 [1]: 77 nM
IC50 [2]: 58 nM
IC50 [3]: 61 nM
IC50 [4]: 79 nM
IC50 [5]: 56 nM
IC50 [6]: 69 nM
IC50 [7]: 45 nM

SMILES: COC(=O)C(=O)c1cn(C)c2ccc3c(c12)CCCC=C3c1cc(OC)c(OC)c(OC)c1
IC50 [1]: > 10000 nM
IC50 [2]: > 10000 nM
IC50 [3]: > 10000 nM
IC50 [4]: > 10000 nM
IC50 [5]: > 10000 nM
IC50 [6]: > 10000 nM
IC50 [7]: > 10000 nM

SMILES: COc1cc(C2=CCCCc3c2ccc2c3CCN2)cc(OC)c1OC
IC50 [1]: 741 nM
IC50 [2]: 812 nM
IC50 [3]: 797 nM
IC50 [4]: 1120 nM
IC50 [5]: 312 nM
IC50 [6]: 597 nM
IC50 [7]: 701 nM
